What was measured:
[1] = tested on: Rattus norvegicus; test: Liver uptake after 1 day was determined in female Fischer rats after [125I]-labeled compound complexed with bovine serum albumin was injected intravenously; assay type: functional
In short: (§1)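 Female Fischer 344 rats (fed ad libitum) under ether anaesthesia received the ¹²⁵I fatty acid in a lateral tail vein. Dose was ~3.8–4.8 μCi per rat (sp act ~125–240 mCi/mmol), given in 0.5 mL 6% bovine albumin (final ethanol 10%) after filtration. Four rats per time point were used. Tissue radioactivity is % injected dose/g, mean with range, calculated against standards of the injected solution.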

[2] = tested on: Rattus norvegicus; test: Liver uptake after 2 hr was determined in female Fischer rats after [125I]-labeled compound complexed with bovine serum albumin was injected intravenously; assay type: functional; in short: as §1
[3] = tested on: Rattus norvegicus; test: Liver uptake after 30 min was determined in female Fischer rats after [125I]-labeled compound complexed with bovine serum albumin was injected intravenously; assay type: functional; in short: as §1
[4] = tested on: Rattus norvegicus; test: Liver uptake after 4 hr was determined in female Fischer rats after [125I]-labeled compound complexed with bovine serum albumin was injected intravenously; assay type: functional; in short: as §1
[5] = tested on: Rattus norvegicus; test: Liver uptake after 5 min was determined in female Fischer rats after [125I]-labeled compound complexed with bovine serum albumin was injected intravenously; assay type: functional; in short: as §1
[6] = tested on: Rattus norvegicus; test: Liver uptake after 60 min was determined in female Fischer rats after [125I]-labeled compound complexed with bovine serum albumin was injected intravenously; assay type: functional; in short: as §1
[7] = tested on: Rattus norvegicus; test: Lungs uptake after 1 day was determined in female Fischer rats after [125I]-labeled compound complexed with bovine serum albumin was injected intravenously; assay type: functional; in short: as §1
[8] = tested on: Rattus norvegicus; test: Lungs uptake after 2 hr was determined in female Fischer rats after [125I]-labeled compound complexed with bovine serum albumin was injected intravenously; assay type: functional; in short: as §1
[9] = tested on: Rattus norvegicus; test: Lungs uptake after 30 min was determined in female Fischer rats after [125I]-labeled compound complexed with bovine serum albumin was injected intravenously; assay type: functional; in short: as §1
[10] = tested on: Rattus norvegicus; test: Lungs uptake after 3 days was determined in female Fischer rats after [125I]-labeled compound complexed with bovine serum albumin was injected intravenously; assay type: functional; in short: as §1
[11] = tested on: Rattus norvegicus; test: Lungs uptake after 4 hr was determined in female Fischer rats after [125I]-labeled compound complexed with bovine serum albumin was injected intravenously; assay type: functional; in short: as §1
[12] = tested on: Rattus norvegicus; test: Lungs uptake after 60 min was determined in female Fischer rats after [125I]-labeled compound complexed with bovine serum albumin was injected intravenously; assay type: functional; in short: as §1
[13] = tested on: Rattus norvegicus; test: Thyroid uptake after 1 day was determined in female Fischer rats after [125I]-labeled compound complexed with bovine serum albumin was injected intravenously; assay type: functional
In short: (§2)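 Female Fischer 344 rats with free access to food and water. The 125I-labelled fatty acid (~3.8–4.8 μCi; sp act. ~125–240 mCi/mmol) was complexed with 6% bovine serum albumin (10% final ethanol), filtered, and 0.5 mL was injected via a lateral tail vein under ether anaesthesia. Four rats per time point. Values are mean % injected dose/g, calculated against injectate standards. Thyroid weight was taken as 7.5 mg/100 g body weight.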

[14] = tested on: Rattus norvegicus; test: Thyroid uptake after 4 hr was determined in female Fischer rats after [125I]-labeled compound complexed with bovine serum albumin was injected intravenously; assay type: functional; in short: as §2
[15] = tested on: Rattus norvegicus; test: Thyroid uptake after 60 min was determined in female Fischer rats after [125I]-labeled compound complexed with bovine serum albumin was injected intravenously; assay type: functional; in short: as §2
[16] = tested on: Rattus norvegicus; test: Thyroid uptake after 5 min was determined in female Fischer rats after [125I]-labeled compound complexed with bovine serum albumin was injected intravenously; assay type: functional; in short: as §2
[17] = tested on: Rattus norvegicus; test: Blood uptake after 30 min was determined in female Fischer rats after [125I]-labeled compound complexed with bovine serum albumin was injected intravenously; assay type: functional; in short: as §1
[18] = tested on: Rattus norvegicus; test: Blood uptake after 4 hr was determined in female Fischer rats after [125I]-labeled compound complexed with bovine serum albumin was injected intravenously; assay type: functional; in short: as §1
[19] = tested on: Rattus norvegicus; test: Blood uptake after 5 min was determined in female Fischer rats after [125I]-labeled compound complexed with bovine serum albumin was injected intravenously; assay type: functional; in short: as §1
[20] = tested on: Rattus norvegicus; test: Blood uptake after 60 min was determined in female Fischer rats after [125I]-labeled compound complexed with bovine serum albumin was injected intravenously; assay type: functional; in short: as §1
[21] = tested on: Rattus norvegicus; test: Heart uptake after 1 day was determined in female Fischer rats after [125I]-labeled compound complexed with bovine serum albumin was injected intravenously; assay type: functional; in short: as §1
[22] = tested on: Rattus norvegicus; test: Heart uptake after 2 hr was determined in female Fischer rats after [125I]-labeled compound complexed with bovine serum albumin was injected intravenously; assay type: functional; in short: as §1
[23] = tested on: Rattus norvegicus; test: Heart uptake after 30 min was determined in female Fischer rats after [125I]-labeled compound complexed with bovine serum albumin was injected intravenously; assay type: functional; in short: as §1
[24] = Ratio of heart to blood uptake after 120 min was determined in female Fischer rats after [125I]-labeled compound complexed with bovine serum albumin was injected intravenously; assay type: functional
In short: (§3)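 Female Fischer 344 rats (food and water ad libitum) given the 125I-labelled fatty acid in 6% bovine albumin with 10% final ethanol, filtered, 0.5 mL into a lateral tail vein under ether anaesthesia. Four rats per time point. Tissue activity expressed as % injected dose/g against assayed injectate standards. Mean heart/tissue ratios were calculated from mean %ID/g values.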

[25] = Ratio of heart to blood uptake after 30 min was determined in female Fischer rats after [125I]-labeled compound complexed with bovine serum albumin was injected intravenously; assay type: functional; in short: as §3
[26] = Ratio of heart to blood uptake after 5 min was determined in female Fischer rats after [125I]-labeled compound complexed with bovine serum albumin was injected intravenously; assay type: functional; in short: as §3
[27] = Ratio of heart to blood uptake after 60 min was determined in female Fischer rats after [125I]-labeled compound complexed with bovine serum albumin was injected intravenously; assay type: functional; in short: as §3
[28] = Ratio of heart to kidneys uptake after 120 min was determined in female Fischer rats after [125I]-labeled compound complexed with bovine serum albumin was injected intravenously; assay type: functional, Heart/Kidney; in short: as §3
[29] = Ratio of heart to kidneys uptake after 240 min was determined in female Fischer rats after [125I]-labeled compound complexed with bovine serum albumin was injected intravenously; assay type: functional, Heart/Kidney; in short: as §3
[30] = Ratio of heart to kidneys uptake after 30 min was determined in female Fischer rats after [125I]-labeled compound complexed with bovine serum albumin was injected intravenously; assay type: functional, Heart/Kidney; in short: as §3
[31] = Ratio of heart to kidneys uptake after 5 min was determined in female Fischer rats after [125I]-labeled compound complexed with bovine serum albumin was injected intravenously; assay type: functional, Heart/Kidney; in short: as §3
[32] = Ratio of heart to liver uptake after 120 min was determined in female Fischer rats after [125I]-labeled compound complexed with bovine serum albumin was injected intravenously; assay type: functional; in short: as §3
[33] = Ratio of heart to liver uptake after 5 min was determined in female Fischer rats after [125I]-labeled compound complexed with bovine serum albumin was injected intravenously; assay type: functional; in short: as §3
[34] = Ratio of heart to liver uptake after 60 min was determined in female Fischer rats after [125I]-labeled compound complexed with bovine serum albumin was injected intravenously; assay type: functional; in short: as §3
[35] = Ratio of heart to liver uptake after 240 min was determined in female Fischer rats after [125I]-labeled compound complexed with bovine serum albumin was injected intravenously; assay type: functional; in short: as §3
[36] = Ratio of heart to lungs uptake after 120 min was determined in female Fischer rats after [125I]-labeled compound complexed with bovine serum albumin was injected intravenously; assay type: functional; in short: as §3
[37] = Ratio of heart to lungs uptake after 240 min was determined in female Fischer rats after [125I]-labeled compound complexed with bovine serum albumin was injected intravenously; assay type: functional; in short: as §3
[38] = Ratio of heart to lungs uptake after 30 min was determined in female Fischer rats after [125I]-labeled compound complexed with bovine serum albumin was injected intravenously; assay type: functional; in short: as §3
[39] = Ratio of heart to lungs uptake after 5 min was determined in female Fischer rats after [125I]-labeled compound complexed with bovine serum albumin was injected intravenously; assay type: functional; in short: as §3
[40] = Ratio of heart to lungs uptake after 60 min was determined in female Fischer rats after [125I]-labeled compound complexed with bovine serum albumin was injected intravenously; assay type: functional; in short: as §3
[41] = Ratio of heart to liver uptake after 30 min was determined in female Fischer rats after [125I]-labeled compound complexed with bovine serum albumin was injected intravenously; assay type: functional; in short: as §3

O=C(O)CCCCCCC[Te]CCCCCCC/C=C/I
Injected dose/g [1]: 1.64%
Injected dose/g [2]: 4.66%
Injected dose/g [3]: 5.69%
Injected dose/g [4]: 3.76%
Injected dose/g [5]: 6.41%
Injected dose/g [6]: 4.87%
Injected dose/g [7]: 0.55%
Injected dose/g [8]: 1.43%
Injected dose/g [9]: 1.52%
Injected dose/g [10]: 0.34%
Injected dose/g [11]: 1.21%
Injected dose/g [12]: 1.57%
Injected dose/g [13]: 294%
Injected dose/g [14]: 66.9%
Injected dose/g [15]: 24.8%
Injected dose/g [16]: 9.21%
Injected dose/g [17]: 0.45%
Injected dose/g [18]: 0.53%
Injected dose/g [19]: 0.23%
Injected dose/g [20]: 0.36%
Injected dose/g [21]: 0.86%
Injected dose/g [22]: 3.9%
Injected dose/g [23]: 3.76%
Ratio [24]: 9
Ratio [25]: 8
Ratio [26]: 21
Ratio [27]: 14
Ratio [28]: 3.1
Ratio [29]: 2.9
Ratio [30]: 3.7
Ratio [31]: 3.1
Ratio [32]: 0.84
Ratio [33]: 0.75
Ratio [34]: 1.06
Ratio [35]: 0.93
Ratio [36]: 2.7
Ratio [37]: 2.9
Ratio [38]: 2.5
Ratio [39]: 2.9
Ratio [40]: 3.3
Ratio [41]: 0.66

O=C(O)CCCCCCCCC[Te]CCCCC/C=C/I
Injected dose/g [1]: 0.52%
Injected dose/g [2]: 3.47%
Injected dose/g [3]: 6.49%
Injected dose/g [4]: 2.52%
Injected dose/g [5]: 8.33%
Injected dose/g [6]: 5.15%
Injected dose/g [7]: 0.76%
Injected dose/g [8]: 2.02%
Injected dose/g [9]: 2.06%
Injected dose/g [10]: 0.32%
Injected dose/g [11]: 1.59%
Injected dose/g [12]: 2.07%
Injected dose/g [13]: 221%
Injected dose/g [14]: 72%
Injected dose/g [15]: 37%
Injected dose/g [16]: 29%
Injected dose/g [17]: 0.66%
Injected dose/g [18]: 1.03%
Injected dose/g [19]: 0.45%
Injected dose/g [20]: 0.67%
Injected dose/g [21]: 0.69%
Injected dose/g [22]: 3.8%
Injected dose/g [23]: 3.05%
Ratio [24]: 5
Ratio [25]: 5
Ratio [26]: 7
Ratio [27]: 5
Ratio [28]: 2.5
Ratio [29]: 1.7
Ratio [30]: 1.5
Ratio [31]: 1.4
Ratio [32]: 1.1
Ratio [33]: 0.37
Ratio [34]: 0.7
Ratio [35]: 0.97
Ratio [36]: 1.9
Ratio [37]: 1.5
Ratio [38]: 1.6
Ratio [39]: 1.2
Ratio [40]: 1.8
Ratio [41]: 0.47

Reference: ChEMBL document CHEMBL1122777, “Effect of tellurium position on the myocardial uptake of radioiodinated 18-iodotellura-17-octadecenoic acid analogues” (1984)
